Data taken from ChEMBL document CHEMBL1152649, “Synthesis, cytotoxicity and human telomerase inhibition activities of a series of 1,2-heteroannelated anthraquinones and anthra[1,2-d]imidazole-6,11-dione homologues” (2009).

Legend:
CAKI-1 = test: Antiproliferative activity against human Caki1 cells assessed as cell growth at 10 uM; assay type: functional; settings: read-out: Activity
How it was run: (§1)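 NCI 60 cell line panel, single-dose screen (10^-5 M) run by the developmental therapeutics program protocol. Results are given as growth percent of treated cells relative to untreated control cells for each line.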

SNB-19 = test: Antiproliferative activity against human SNB19 cells assessed as cell growth at 10 uM; assay type: functional; settings: read-out: Activity; how it was run: as §1
HL-60(TB) = test: Antiproliferative activity against human HL-60(TB) cells assessed as cell growth at 10 uM; assay type: functional; settings: read-out: Activity
How it was run: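 NCI Developmental Therapeutics Program 60-cell-line one-dose screen at 10^-5 M. Readout is growth percentage of treated cells relative to untreated control cells.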

SF-268 = test: Antiproliferative activity against human SF268 cells assessed as cell growth at 10 uM; assay type: functional; settings: read-out: Activity; how it was run: as §1
SN12C = test: Antiproliferative activity against human SN12C cells assessed as cell growth at 10 uM; assay type: functional; settings: read-out: Activity; how it was run: as §1
786-0 = test: Antiproliferative activity against human 786-0 cells assessed as cell growth at 10 uM; assay type: functional; settings: read-out: Activity; how it was run: as §1
U-251 = test: Antiproliferative activity against human U251 cells assessed as cell growth at 10 uM; assay type: functional; settings: read-out: Activity
How it was run: (§2)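 NCI 60 cell line panel, single dose (10^-5 M), run per the Developmental Therapeutics Program protocol (one dose mean graph). Each result is the growth percentage of treated cells relative to untreated control cells.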

[1] = molecular target: Telomerase reverse transcriptase (Homo sapiens) (UniProt O14746); test: Inhibition of TERT in human H1299 cells assessed as residual transcriptional activity at 1 uM after 24 hrs by SEAP reporter gene assay; values are per cent of control
SK-OV-3 = test: Antiproliferative activity against human SKOV3 cells assessed as cell growth at 10 uM; assay type: functional; settings: read-out: Activity; how it was run: as §1
A498 = test: Antiproliferative activity against human A498 cells assessed as cell growth at 10 uM; assay type: functional; settings: read-out: Activity; how it was run: as §1
SK-MEL-2 = test: Antiproliferative activity against human SK-MEL-2 cells assessed as cell growth at 10 uM; assay type: functional; settings: read-out: Activity; how it was run: as §1
[2] = Cytotoxicity against human H1299 cells at 100 uM after 48 hrs by MTT assay; assay type: functional; settings: NCI-H1299, 48 h
How it was run: (§3)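 H1299 non-small cell lung cancer cells were grown in RPMI 1640 with 10% FBS, penicillin and streptomycin at 37 °C under 5% CO2. About 2 × 10³ cells per well were seeded and left 24 h. Compounds were dissolved fresh in DMSO, diluted into complete medium and applied for 48 h. MTT was then added for 4 h at 37 °C, followed by lysis buffer (20% SDS, 50% DMF) for 16 h, and absorbance was read at 550 nm.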

HCT-15 = test: Antiproliferative activity against human HCT15 cells assessed as cell growth at 10 uM; assay type: functional; settings: read-out: Activity; how it was run: as §1
[3] = Cytotoxicity against human H1299 cells at 1 uM after 48 hrs by MTT assay; assay type: functional; settings: NCI-H1299, 48 h; how it was run: as §3
SF-539 = test: Antiproliferative activity against human SF539 cells assessed as cell growth at 10 uM; assay type: functional; settings: read-out: Activity; how it was run: as §1
M14 = test: Antiproliferative activity against human M14 cells assessed as cell growth at 10 uM; assay type: functional; settings: read-out: Activity; how it was run: as §1
Malme-3M = test: Antiproliferative activity against human MALME-3M cells assessed as cell growth at 10 uM; assay type: functional; settings: read-out: Activity; how it was run: as §1
NCI-H522 = test: Antiproliferative activity against human NCI-H522 cells assessed as cell growth at 10 uM; assay type: functional; settings: read-out: Activity; how it was run: as §1
[4] = Cytotoxicity against human H1299 cells at 10 uM after 48 hrs by MTT assay; assay type: functional; settings: NCI-H1299, 48 h; how it was run: as §3
HT-29 = test: Antiproliferative activity against human HT-29 cells assessed as cell growth at 10 uM; assay type: functional; settings: read-out: Activity; how it was run: as §1
SF-295 = test: Antiproliferative activity against human SF295 cells assessed as cell growth at 10 uM; assay type: functional; settings: read-out: Activity; how it was run: as §1
MDA-MB-435 = test: Antiproliferative activity against human MDA-MB-435 cells assessed as cell growth at 10 uM; assay type: functional; settings: read-out: Activity; how it was run: as §1
[5] = molecular target: Telomerase reverse transcriptase (Homo sapiens) (UniProt O14746); test: Inhibition of TERT in human H1299 cells assessed as residual transcriptional activity at 10 uM after 24 hrs by SEAP reporter gene assay; values are per cent of control
K562 = test: Antiproliferative activity against human K562 cells assessed as cell growth at 10 uM; assay type: functional; settings: read-out: Activity; how it was run: as §1
NCI-H23 = test: Antiproliferative activity against human NCI-H23 cells assessed as cell growth at 10 uM; assay type: functional; settings: read-out: Activity; how it was run: as §1
SR = test: Antiproliferative activity against human SR cells assessed as cell growth at 10 uM; assay type: functional; settings: read-out: Activity; how it was run: as §2
SNB-75 = test: Antiproliferative activity against human SNB75 cells assessed as cell growth at 10 uM; assay type: functional; settings: read-out: Activity; how it was run: as §2
HCT-116 = test: Antiproliferative activity against human HCT116 cells assessed as cell growth at 10 uM; assay type: functional; settings: read-out: Activity; how it was run: as §1
CCRF-CEM = test: Antiproliferative activity against human CCRF-CEM cells assessed as cell growth at 10 uM; assay type: functional; settings: read-out: Activity; how it was run: as §1
T47D = test: Antiproliferative activity against human T47D cells assessed as cell growth at 10 uM; assay type: functional; settings: read-out: Activity; how it was run: as §2
OVCAR-5 = test: Antiproliferative activity against human OVCAR5 cells assessed as cell growth at 10 uM; assay type: functional; settings: read-out: Activity; how it was run: as §1
SW-620 = test: Antiproliferative activity against human SW620 cells assessed as cell growth at 10 uM; assay type: functional; settings: read-out: Activity; how it was run: as §2
NCI/ADR-RES = test: Antiproliferative activity against human NCI/ADR-RES cells assessed as cell growth at 10 uM; assay type: functional; settings: read-out: Activity; how it was run: as §1
OVCAR-4 = test: Antiproliferative activity against human OVCAR4 cells assessed as cell growth at 10 uM; assay type: functional; settings: read-out: Activity; how it was run: as §1
PC-3 = test: Antiproliferative activity against human PC3 cells assessed as cell growth at 10 uM; assay type: functional; settings: read-out: Activity; how it was run: as §1
UACC-62 = test: Antiproliferative activity against human UACC62 cells assessed as cell growth at 10 uM; assay type: functional; settings: read-out: Activity; how it was run: as §2
SK-MEL-5 = test: Antiproliferative activity against human SK-MEL-5 cells assessed as cell growth at 10 uM; assay type: functional; settings: read-out: Activity; how it was run: as §1
NCI-H226 = test: Antiproliferative activity against human NCI-H226 cells assessed as cell growth at 10 uM; assay type: functional; settings: read-out: Activity; how it was run: as §1
[6] = Antiproliferative activity against human Hs 578T cells assessed as cell growth at 10 uM; assay type: functional; settings: read-out: Activity; how it was run: as §1
OVCAR-3 = test: Antiproliferative activity against human OVCAR-3 cells assessed as cell growth at 10 uM; assay type: functional; settings: read-out: Activity; how it was run: as §1
HOP-62 = test: Antiproliferative activity against human HOP62 cells assessed as cell growth at 10 uM; assay type: functional; settings: read-out: Activity; how it was run: as §1
DU-145 = test: Antiproliferative activity against human DU145 cells assessed as cell growth at 10 uM; assay type: functional; settings: read-out: Activity; how it was run: as §1
SK-MEL-28 = test: Antiproliferative activity against human SK-MEL-28 cells assessed as cell growth at 10 uM; assay type: functional; settings: read-out: Activity; how it was run: as §1
EKVX = test: Antiproliferative activity against human EKVX cells assessed as cell growth at 10 uM; assay type: functional; settings: read-out: Activity; how it was run: as §1
MOLT-4 = test: Antiproliferative activity against human MOLT4 cells assessed as cell growth at 10 uM; assay type: functional; settings: read-out: Activity; how it was run: as §1
COLO 205 = test: Antiproliferative activity against human COLO205 cells assessed as cell growth at 10 uM; assay type: functional; settings: read-out: Activity; how it was run: as §1

Sequence of Telomerase reverse transcriptase (Homo sapiens) (O14746 whole entry): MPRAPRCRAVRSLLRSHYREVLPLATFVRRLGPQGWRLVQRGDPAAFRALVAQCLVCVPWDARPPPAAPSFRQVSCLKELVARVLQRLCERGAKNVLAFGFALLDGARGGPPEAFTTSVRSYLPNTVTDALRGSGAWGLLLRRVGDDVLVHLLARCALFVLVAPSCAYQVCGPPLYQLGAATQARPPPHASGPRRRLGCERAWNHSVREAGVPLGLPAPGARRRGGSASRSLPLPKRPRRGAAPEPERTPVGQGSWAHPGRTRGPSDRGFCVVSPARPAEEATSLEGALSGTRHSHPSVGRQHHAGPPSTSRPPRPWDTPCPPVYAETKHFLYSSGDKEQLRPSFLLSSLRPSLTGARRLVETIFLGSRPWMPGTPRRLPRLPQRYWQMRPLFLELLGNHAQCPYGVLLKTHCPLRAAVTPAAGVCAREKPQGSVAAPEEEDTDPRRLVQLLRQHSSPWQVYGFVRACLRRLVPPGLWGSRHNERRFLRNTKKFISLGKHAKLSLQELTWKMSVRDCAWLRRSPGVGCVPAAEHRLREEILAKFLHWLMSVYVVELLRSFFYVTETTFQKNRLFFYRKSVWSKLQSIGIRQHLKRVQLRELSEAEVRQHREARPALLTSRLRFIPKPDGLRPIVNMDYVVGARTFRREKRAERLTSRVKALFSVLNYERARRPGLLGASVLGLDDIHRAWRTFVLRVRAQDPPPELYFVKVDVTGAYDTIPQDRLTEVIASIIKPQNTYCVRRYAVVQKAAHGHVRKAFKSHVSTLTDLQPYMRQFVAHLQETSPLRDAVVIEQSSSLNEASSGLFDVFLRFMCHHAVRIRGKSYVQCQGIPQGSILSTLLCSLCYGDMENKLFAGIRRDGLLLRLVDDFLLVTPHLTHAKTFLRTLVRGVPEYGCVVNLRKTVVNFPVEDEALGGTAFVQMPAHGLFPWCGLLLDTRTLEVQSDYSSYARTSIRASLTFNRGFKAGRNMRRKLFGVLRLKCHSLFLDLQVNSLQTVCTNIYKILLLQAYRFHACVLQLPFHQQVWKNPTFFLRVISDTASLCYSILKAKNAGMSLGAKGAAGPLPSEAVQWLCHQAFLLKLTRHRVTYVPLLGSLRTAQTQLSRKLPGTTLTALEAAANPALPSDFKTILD

Cc1ccc(-c2nc3ccc4c(c3[nH]2)C(=O)c2ccccc2C4=O)cc1
growth at 10 µM (CAKI-1): 110%
growth at 10 µM (SNB-19): 97.8%
growth at 10 µM (HL-60(TB)): 125%
growth at 10 µM (SF-268): 106%
growth at 10 µM (SN12C): 103%
growth at 10 µM (786-0): 113%
growth at 10 µM (U-251): 104%
residual activity [1]: 86%
growth at 10 µM (SK-OV-3): 84.5%
growth at 10 µM (A498): 176%
growth at 10 µM (SK-MEL-2): 79.6%
viability at 100 µM [2]: 16%
growth at 10 µM (HCT-15): 100%
viability at 1 µM [3]: 75%
growth at 10 µM (SF-539): 91.7%
growth at 10 µM (M14): 106%
growth at 10 µM (Malme-3M): 97.6%
growth at 10 µM (NCI-H522): 84.7%
viability at 10 µM [4]: 72%
growth at 10 µM (HT-29): 106%
growth at 10 µM (SF-295): 94.2%
growth at 10 µM (MDA-MB-435): 105%
residual activity [5]: 82%
growth at 10 µM (K562): 102%
growth at 10 µM (NCI-H23): 98.8%
growth at 10 µM (SR): 114%
growth at 10 µM (SNB-75): 107%
growth at 10 µM (HCT-116): 99.8%
growth at 10 µM (CCRF-CEM): 101%
growth at 10 µM (T47D): 76%
growth at 10 µM (OVCAR-5): 106%
growth at 10 µM (SW-620): 113%
growth at 10 µM (NCI/ADR-RES): 104%
growth at 10 µM (OVCAR-4): 96.8%
growth at 10 µM (PC-3): 87.6%
growth at 10 µM (UACC-62): 90%
growth at 10 µM (SK-MEL-5): 88%
growth at 10 µM (NCI-H226): 101%
growth at 10 µM [6]: 138%
growth at 10 µM (OVCAR-3): 96.1%
growth at 10 µM (HOP-62): 110%
growth at 10 µM (DU-145): 98.8%
growth at 10 µM (SK-MEL-28): 154%
growth at 10 µM (EKVX): 91.2%
growth at 10 µM (MOLT-4): 106%
growth at 10 µM (COLO 205): 108%

O=C1c2ccccc2C(=O)c2c1ccc1nc(-c3ccc(Br)cc3)[nH]c21
growth at 10 µM (CAKI-1): 86.6%
growth at 10 µM (SNB-19): 101%
growth at 10 µM (HL-60(TB)): 100%
growth at 10 µM (SF-268): 106%
growth at 10 µM (SN12C): 112%
growth at 10 µM (786-0): 111%
growth at 10 µM (U-251): 105%
residual activity [1]: 89%
growth at 10 µM (SK-OV-3): 105%
growth at 10 µM (A498): 117%
growth at 10 µM (SK-MEL-2): 72.2%
viability at 100 µM [2]: 20%
growth at 10 µM (HCT-15): 96.6%
viability at 1 µM [3]: 96%
growth at 10 µM (SF-539): 103%
growth at 10 µM (M14): 102%
growth at 10 µM (Malme-3M): 224%
growth at 10 µM (NCI-H522): 76.5%
viability at 10 µM [4]: 85%
growth at 10 µM (HT-29): 98.8%
growth at 10 µM (SF-295): 119%
growth at 10 µM (MDA-MB-435): 110%
residual activity [5]: 71%
growth at 10 µM (K562): 109%
growth at 10 µM (NCI-H23): 93.1%
growth at 10 µM (SR): 92.4%
growth at 10 µM (SNB-75): 87.3%
growth at 10 µM (HCT-116): 99.6%
growth at 10 µM (CCRF-CEM): 98.7%
growth at 10 µM (T47D): 97.3%
growth at 10 µM (OVCAR-5): 93.2%
growth at 10 µM (SW-620): 95%
growth at 10 µM (NCI/ADR-RES): 93.7%
growth at 10 µM (OVCAR-4): 94.1%
growth at 10 µM (PC-3): 88.7%
growth at 10 µM (UACC-62): 105%
growth at 10 µM (SK-MEL-5): 87.1%
growth at 10 µM (NCI-H226): 103%
growth at 10 µM [6]: 181%
growth at 10 µM (OVCAR-3): 100%
growth at 10 µM (HOP-62): 104%
growth at 10 µM (DU-145): 113%
growth at 10 µM (SK-MEL-28): 131%
growth at 10 µM (EKVX): 82.7%
growth at 10 µM (MOLT-4): 101%
growth at 10 µM (COLO 205): 110%
